Compound activity as filed in PubChem.
An excerpt weighted towards active compounds, which were near 1.1% of everything screened.
Rad51 HR inh – Rad51 (human) homologous recombination inhibition; hRad51 DNA strand exchange, fluorescence dequenching; inhibition, % at 10 µM; Q06609; 200,000 tested, 0.085% active;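 active = inhibition above 40% at the single screening dose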;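 note: 0% = DMSO control wells and 100% = blanks with heterologous ssDNA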
Target sequence (Q06609 whole entry, looked up): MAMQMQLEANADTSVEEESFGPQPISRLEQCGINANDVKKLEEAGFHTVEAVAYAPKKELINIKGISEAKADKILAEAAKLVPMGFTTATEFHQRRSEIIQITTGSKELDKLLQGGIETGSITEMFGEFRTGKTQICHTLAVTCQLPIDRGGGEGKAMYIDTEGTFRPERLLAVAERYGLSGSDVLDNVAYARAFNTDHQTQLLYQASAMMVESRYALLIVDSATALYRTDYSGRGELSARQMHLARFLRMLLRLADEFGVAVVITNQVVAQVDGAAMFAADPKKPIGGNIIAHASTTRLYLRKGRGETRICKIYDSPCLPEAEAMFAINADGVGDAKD
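System: hRad51 filaments on single-stranded DNA; reagent: Fluorescein- and BHQ1-tagged 47-mer duplex; compound dosing: one concentration, 10 µM final; timing: filaments 15 min 37 °C, then compound 30 min; measured by: fluorescein emission 520 nm, excitation 485 nm; benchmarks: per-plate controls and blanks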
Calpain2 inh – inhibitors of pig calpain II; purified calpain II, fluorogenic peptide substrate, 30 min; inhibition, % at 16 µM; 220,000 tested, 0.37% active;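 active = inhibition above about 50%, limit read from the data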
HMGR II inh – inhibitors of class II HMG-CoA reductase from Enterococcus faecalis; purified E. faecalis HMGR, NADPH absorbance 340 nm kinetic; inhibition, % at 10 µM; 190,000 tested, 0.41% active; AID 1066;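 active = inhibition above a set limit, the median over all tested compounds plus 3 SD, cut at about 9.5% in these data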;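 note: enzyme runs in reverse so mevalonate oxidation gives rising NADPH absorbance; 0% = complete reaction with DMSO and 100% = background rate lacking mevalonate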
PMI act satM6P – activators of human phosphomannose isomerase at near-saturating mannose 6-phosphate; activation factor at 20 µM; 190,000 tested, 0.34% active; AID 1216; P34949; coupled PMI enzyme assay, resazurin fluorescence, 20 min; active compounds read high; 1 = untreated enzyme, 0 = substrate-free blank;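 active = activation factor of 2 or more at 20 µM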
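Test system: human PMI in coupled enzyme assay; Input: PMI at 15 ng/mL final; Medium: HEPES buffer, pH 7.4; Schedule: 20 min incubation at room temperature; Technique: resorufin fluorescence at Ex 544/Em 590 nm; Compound: 20 µM single dose; Probe or stimulus: Near-saturating mannose-6-phosphate, 1.0 mM.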
PMI act – activators of human phosphomannose isomerase. purified human PMI, coupled resazurin fluorescence, 20 min; active compounds read high; 1 = vehicle control, 0 substrate-free wells. 190,000 tested, 0.005% active. P34949. activation factor at 20 µM. AID 1214;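 active = activation factor of 2 or more at 20 µM, relative to plate controls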
* hit, by the source's call; i = inactive; nt = no result given; + = active, no number.

SMILES | Rad51 HR inh | Calpain2 inh | HMGR II inh | PMI act satM6P | PMI act
CCOC(=O)C1CCN(c2c(Nc3ccc(C)c(C)c3)c(=O)c2=O)CC1 | -3 | 12 | nt | nt | nt
O=C(O)/C=C/c1cn(Cc2ccccc2)nc1-c1cccnc1 | 45* | -12 | nt | nt | nt
c1csc(-c2nnc(N3CCOCC3)c3ccccc23)c1 | 2 | 0 | 11* | 1 | 1.1
CCOC(=O)C1CCCN(C(=O)COc2ccc(S(=O)(=O)N(CC)c3ccccc3)cc2)C1 (stereo not given) | -10 | 9 | -2 | 1 | 1
Cc1ccc(Cn2c([N+](=O)[O-])cnc2C)cc1 | 8 | 22 | -5 | 1 | 0.9
COc1cccc(NC(=O)c2cc(-c3cccnc3)nc3c(Cl)cccc23)c1 | 45* | -31 | -9 | 1 | 1
O=C(CCCn1c(=O)[nH]c2ccsc2c1=O)Nc1ccc(F)cc1 | -2 | -5 | 5 | 1 | 0.9
CCOC(=O)c1c(C)[nH]c(C)c1C(=O)COC(=O)c1ccc(Cl)c(S(=O)(=O)NCc2ccccc2)c1 | -5 | -3 | -6 | 1 | 1
COc1ccc(C(=O)N/N=C/c2c(CO)cnc(C)c2O)cc1 | 9 | i | -2 | 1.4 | 1.1
Cc1ccccc1N/C(=C(/C(Cl)=C(Cl)Cl)[N+](=O)[O-])n1nnc2ccccc21 | -5 | 1 | -1 | 2.2* | 1.6
CC1CCN(S(=O)C23CC4CC(CC(C4)C2)C3)CC1 (stereo not given) | 1 | 56* | -4 | nt | nt
CCOC(=O)Cc1nn(Cc2ccccc2)c(=O)c2ccccc12 | 8 | -3 | 14* | 0.9 | 0.9
CCOC(=O)c1c(-c2ccc(C)o2)csc1NC(=O)COC(=O)c1ccc(NC(N)=O)cc1 | 3 | -196 | -1 | 1 | 0.9
O=C1c2ccccc2NC(c2cn[nH]c2-c2ccc(Cl)cc2)N1O (stereo not given) | nt | 15 | -1 | 2.2* | 1.7
O=[N+]([O-])c1ccccc1S(=O)(=O)N1CCN(Cc2ccsc2)CC1 | 7 | 1 | 0 | 0.9 | 0.9
CCCc1nc2ccc(NC(=O)NCCC(=O)OCC)cc2c(=O)n1Cc1cccc(Cl)c1 | 8 | 29 | -3 | 1 | 0.9
CSc1ccccc1NC(=O)COc1ccccc1C | -1 | 69* | 2 | 1 | 1
CC(=O)C1=C(O)C(=O)N(C)C1c1ccccc1F (stereo not given) | 3 | 13 | 16* | 1 | 1
O=C(CSc1nnc2c(n1)[nH]c1ccccc12)Nc1ccc(S(=O)(=O)Nc2ncccn2)cc1 | -12 | -18 | -1 | 1 | 0.9
O=C(O)CC1S/C(=N/N=C/c2ccc([N+](=O)[O-])cc2)N(c2ccc(O)cc2)C1=O (stereo not given) | 8 | -13 | -1 | 1 | 1
C/C(=C\c1ccco1)CN1CCN(Cc2ccc(C)o2)C(CCO)C1 (stereo not given) | -3 | -10 | -3 | 0.8 | 0.9
CCN(CC)C(=O)c1ccc2nc3ccccc3nc2c1 | nt | 33 | 5 | 2.2* | 1.6
CCc1cc2cc(C)cc(C)c2[nH]c1=S | 1 | -1 | 5 | 2.9* | 1.8
CCN(CC)S(=O)(=O)c1ccc2c(c1)nc(SC(C)C(N)=O)n2-c1ccc(OC)cc1 (stereo not given) | 63* | 35 | 5 | 1 | 0.9
Cc1cc(=O)oc2cc(OCC(=O)c3ccc4c(c3)NC(=O)CO4)ccc12 | 17 | -68 | 1 | 1 | 1
SMILES | Rad51 HR inh | Calpain2 inh | HMGR II inh | PMI act satM6P | PMI act
Cc1cc(NC(=O)CSc2nnc(-c3ccncc3)n2N)ccc1Br | 0 | 137* | -5 | 0.9 | 0.9
Cc1ccc(CNC(=O)c2oc3ccc(S(=O)(=O)N4CCOCC4)cc3c2C)cc1 | -5 | 57* | -9 | 1 | 0.9
NNc1ccccc1C(F)(F)F | -4 | 7 | -2 | 3.1* | 2*
Cc1ccc(S(=O)(=O)Oc2cc(N)c3c(n2)CCC3)cc1 | 3 | 0 | nt | nt | nt
COc1cccc2c1C(=O)c1c(O)c3c(c(O)c1C2=O)C[C@@](O)(C(C)=O)C[C@@H]3O[C@H]1C[C@H](N)[C@H](O)[C@H](C)O1 | nt | -22 | -2 | 0.7 | 1.1
O=C(O)c1cccc(NC(=S)N/N=C/c2ccccc2OCc2cccc(Br)c2)c1 | -13 | 56* | -1 | 1 | 1
C/C(N)=C(/C#N)C(=O)CSc1nnc(COc2ccccc2Cl)o1 | 2 | 103* | -2 | 1 | 0.9
Cc1cc(NC(=O)CSc2cn(C)c3ccccc23)no1 | 6 | 2 | -9 | 0.9 | 1.1
O=C1Nc2ccccc2/C1=N\c1sc2c(c1C(=O)Nc1ccccc1)CCCC2 | -4 | -42 | -3 | 1.1 | 1.1
CCN1CCN(c2cc(C)c3cc(NC(=S)NCc4cccs4)ccc3n2)CC1 | 17 | 51* | -4 | 0.8 | 0.9
O=C(O)C/C=C(\NC(=O)OCc1ccccc1)C(=O)OCc1ccccc1 | -4 | 15 | -1 | 2.6* | 1.9
O=C(NNc1ccc(C2CCCCC2)cc1)C(O)(c1ccccc1)c1cccs1 (stereo not given) | -5 | -19 | -6 | 2.1* | 1.2
O=c1[nH]nc(SCc2nc3ccccc3s2)n1C1CC1 | 24 | -30 | -3 | 1 | 1.2
CC1(C)CC(=O)c2cc(C(=O)N3CCN(CCO)CC3)c(=O)n(-c3ccc(Cl)cc3)c2C1 | -2 | -11 | 11* | 1 | 0.9
CC(C)(C)OC(=O)N1CCN(c2ccc([N+](=O)[O-])cc2)CC1 | -1 | 5 | -2 | 1 | 0.9
Cc1ccc(/C=N/Nc2cccc3cccnc23)c(O)c1 | -2 | -5 | -1 | 2* | 1.4
CCCn1c(=S)[nH]c2cc(C(=O)N3CCc4ccccc4C3)ccc2c1=O | -11 | 57* | -5 | 1 | 1.1
COc1ccc(/C=N/Nc2ccc(C(=O)O)cc2)cc1Br | 17 | -46 | 1 | 2.5* | 1.8
Cc1ccc(C(=O)NC(=S)Nc2cccc(-c3nc4ccccc4s3)c2)cc1 | -7 | 0 | 10* | 1 | 0.9
Cc1cccc(-n2c(SCc3ccc([N+](=O)[O-])cc3)nnc2-c2c[nH]c3ccccc23)c1 | 32 | -35 | 0 | 1 | 0.9
CCN=C1NN=C(c2cc(C)n(CCc3ccccc3)c2C)CS1 | -1 | -148 | 3 | 2.2* | 1.6
O=C1C[C@@H](c2ccc(O[C@@H]3O[C@H](CO)[C@@H](O)[C@H](O)[C@H]3O)cc2)Oc2cc(O)ccc21 | 3 | 9 | -5 | 1 | 1.1
CCOc1ccc(-c2c(C)n([O-])c3c([n+]2=O)CCCCC3)cc1 | -101 | -12 | 2 | 1 | 1
CCc1nnc(NC(=O)c2nc3nc(C)cc(C)n3n2)s1 | nt | -18 | -5 | 1.1 | 1
CCOC(=O)c1ccccc1NC(=O)Cn1c(=O)n(Cc2ccccc2)c(=O)c2c(C)c(C)sc21 | -3 | 14 | -3 | 1 | 0.9
COC(=O)c1cc2ccc(OC)c(OC)c2c(=O)s1 | 2 | -9 | -6 | 0.9 | 0.8
O=S(=O)(Nc1ccc(-n2cccc2)cc1)c1ccc(Cl)c(Cl)c1 | 4 | 35 | nt | nt | nt
O=C(O)CCC(=O)Nc1cc(C(F)(F)F)cc(C(F)(F)F)c1 | 17 | 2 | nt | nt | nt
C(=N\Nc1ccccn1)/c1ccc(N2CCOCC2)cc1 | -23 | -8 | -3 | 0.8 | 0.9
